Assay results taken from ChEMBL document CHEMBL3399995, “Synthesis and biological evaluation of benzimidazole acridine derivatives as potential DNA-binding and apoptosis-inducing agents” (Bioorg Med Chem, 2015).
Activity calls are given as the source filed them. The rule behind the calls is not given here.

Legend:
HepG2 = assay: Antiproliferative activity against human HepG2 cells after 48 hrs by MTT assay; type: functional, cell-based; conditions: HepG2, 48 h
How it was run: (§1)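 Cells were grown at 37 °C in 5% CO₂ with 10% FBS, penicillin and streptomycin. Media were IMDM for K562; DMEM for HepG-2, A-375, U-118 MG and A172; RPMI 1640 for CNE-2 and HeLa; MEM-EBSS for U251. MTT (5 mg/mL) was added for 4 h at 37 °C, formazan dissolved in DMSO, and A490 read. IC50 is the concentration giving 50% growth inhibition.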

K562 [1] = assay: Antiproliferative activity against human K562 cells after 48 hrs by MTT assay; type: functional, cell-based; conditions: K562, 48 h; how it was run: as §1
[2] = molecular target: T1, DNA topoisomerase 1 (Homo sapiens) (UniProt P11387); assay: Inhibition of recombinant human DNA topoisomerase 1 assessed as relaxation of plasmid DNA pBR322 at 50 uM by agarose gel electrophoresis
T1 sequence (whole entry): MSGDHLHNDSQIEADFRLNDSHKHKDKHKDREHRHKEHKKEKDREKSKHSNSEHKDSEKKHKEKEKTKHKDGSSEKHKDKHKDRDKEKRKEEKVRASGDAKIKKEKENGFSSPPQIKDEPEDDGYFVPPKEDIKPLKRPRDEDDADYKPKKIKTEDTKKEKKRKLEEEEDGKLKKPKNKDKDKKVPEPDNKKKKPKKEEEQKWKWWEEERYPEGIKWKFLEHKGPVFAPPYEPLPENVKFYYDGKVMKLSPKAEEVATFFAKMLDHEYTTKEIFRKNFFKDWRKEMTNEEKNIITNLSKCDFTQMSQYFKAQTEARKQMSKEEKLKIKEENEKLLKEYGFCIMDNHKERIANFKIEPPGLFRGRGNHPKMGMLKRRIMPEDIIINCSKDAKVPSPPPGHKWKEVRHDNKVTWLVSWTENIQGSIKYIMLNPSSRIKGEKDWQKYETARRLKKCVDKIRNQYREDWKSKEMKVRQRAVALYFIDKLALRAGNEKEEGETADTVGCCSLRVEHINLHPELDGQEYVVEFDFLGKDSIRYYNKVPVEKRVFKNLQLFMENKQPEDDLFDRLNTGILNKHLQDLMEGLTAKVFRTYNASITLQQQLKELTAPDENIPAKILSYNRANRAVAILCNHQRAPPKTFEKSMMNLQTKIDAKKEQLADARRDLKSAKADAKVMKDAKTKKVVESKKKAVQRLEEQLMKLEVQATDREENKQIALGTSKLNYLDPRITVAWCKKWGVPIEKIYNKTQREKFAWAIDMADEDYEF
How it was run: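 pBR322 (100 ng) was incubated with 1.0 unit recombinant human topoisomerase I and compound (50 μM) at 37 °C for 30 min. Relaxation buffer was 35 mM Tris-HCl pH 8.0, 5 mM MgCl2, 72 mM KCl, 0.01% BSA, 2 mM spermidine, 5 mM DTT. Products were resolved on 1% agarose in TAE at 100 V for 25 min and stained with ethidium bromide.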

K562 [3] = assay: Induction of apoptosis in human K562 cells assessed as early apoptotic cells at 2.5 uM by annexin V-FITC/propidium iodide staining-based flow cytometry (reference value: 0.709%)
K562 [4] = assay: Induction of apoptosis in human K562 cells assessed as activation of caspase 9 at 10 uM after 48 hrs by Western blot analysis; type: functional, cell-based
How it was run: (§2)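 K562 cells in 6 cm dishes were exposed to 1, 5 or 10 μM for 48 h, then lysed at 0 °C for 0.5 h and spun at 20,000 g for 10 min. Protein was measured by BCA. Lysates were run on 12% SDS-PAGE and transferred to PVDF. Membranes were blocked in 5% milk for 1 h, then given primary antibody overnight at 4 °C.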

HeLa = assay: Antiproliferative activity against human HeLa cells after 48 hrs by MTT assay; type: functional, cell-based; how it was run: as §1
K562 [5] = assay: Induction of apoptosis in human K562 cells assessed as necrotic cells at 2.5 uM by annexin V-FITC/propidium iodide staining-based flow cytometry (reference value: 0.203%); type: functional
Calf thymus DNA [6] = assay: Binding affinity to calf thymus DNA after 3 mins by fluorescence absorption spectroscopy; type: nucleic-acid assay; conditions: Bos taurus
How it was run: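 Fluorescence titration of the compound (3.75 μM final) in 10 mM Tris-HCl, 10 mM NaCl, pH 7.0, with ct DNA at 0, 1, 2, 3, 4 and 5 μM final. Samples sat 3 min before emission spectra were recorded. The binding constant came from the Stern-Volmer fit F0/F = 1 + K[Q], with [Q] the DNA concentration.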

K562 [7] = assay: Induction of apoptosis in human K562 cells assessed as PARP cleavage at 10 uM after 48 hrs by Western blot analysis; type: functional, cell-based; how it was run: as §2
A-375 = assay: Antiproliferative activity against human A375 cells after 48 hrs by MTT assay; type: functional, cell-based; conditions: A-375, 48 h; how it was run: as §1
U-251 = assay: Antiproliferative activity against human U251 cells after 48 hrs by MTT assay; type: functional, cell-based; conditions: U-251, 48 h; how it was run: as §1
K562 [8] = assay: Induction of apoptosis in human K562 cells assessed as viable cells at 2.5 uM by annexin V-FITC/propidium iodide staining-based flow cytometry (reference value: 98.9%); type: functional; conditions: read-out: Activity
K562 [9] = assay: Induction of apoptosis in human K562 cells assessed as late apoptotic or necrotic cells at 2.5 uM by annexin V-FITC/propidium iodide staining-based flow cytometry (reference value: 0.162%)
[10] = Antiproliferative activity against human CNE2 cells after 48 hrs by MTT assay; type: functional, cell-based; conditions: CNE-2, 48 h; how it was run: as §1
K562 [11] = assay: Induction of apoptosis in human K562 cells assessed as downregulation of Bcl-xL protein expression at 10 uM after 48 hrs by Western blot analysis; type: functional, cell-based; how it was run: as §2
[12] = Antiproliferative activity against human A172 cells after 48 hrs by MTT assay; type: functional, cell-based; conditions: A 172, 48 h; how it was run: as §1
K562 [13] = assay: Induction of apoptosis in human K562 cells assessed as activation of caspase 3 at 10 uM after 48 hrs by Western blot analysis; type: functional, cell-based; how it was run: as §2
K562 [14] = assay: Induction of apoptosis in human K562 cells assessed as activation of caspase 7 at 10 uM after 48 hrs by Western blot analysis; type: functional, cell-based; how it was run: as §2
K562 [15] = assay: Induction of apoptosis in human K562 cells assessed as apoptotic cells at 10 uM by annexin V-FITC/propidium iodide staining-based flow cytometry (reference value: 0.162%)
K562 [16] = assay: Induction of apoptosis in human K562 cells assessed as loss of mitochondrial membrane potential at 2.5 uM using JC-1 staining by fluorescence assay; type: functional, cell-based
How it was run: (§3)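 Mitochondrial membrane potential in treated K562 cells (0, 2.5, 10 μM) was measured with a JC-1 kit. Red fluorescence marks high potential and green marks low. CCCP at 10 μM served as positive control.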

Calf thymus DNA [17] = assay: Binding affinity to calf thymus DNA after 3 mins by UV-vis absorption spectra analysis; type: nucleic-acid assay, Bos taurus
How it was run: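 ct DNA titration of the compound (40 μM) in 10 mM Tris-HCl, 10 mM NaCl, pH 7.0, at [DNA]/[compound] 0–1.0, in a 1.0 cm quartz cell. Samples sat 3 min before UV-vis spectra were recorded. Kb was taken as the slope-to-intercept ratio of [DNA]/(εa−εf) plotted against [DNA].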

K562 [18] = assay: Induction of apoptosis in human K562 cells assessed as necrotic cells at 10 uM by annexin V-FITC/propidium iodide staining-based flow cytometry (reference value: 0.203%); type: functional
[19] = Antiproliferative activity against human U118MG cells after 48 hrs by MTT assay; type: functional, cell-based; conditions: U-118-MG; how it was run: as §1
K562 [20] = assay: Induction of apoptosis in human K562 cells assessed as loss of mitochondrial membrane potential at 10 uM using JC-1 staining by fluorescence assay; type: functional, cell-based; how it was run: as §3
K562 [21] = assay: Induction of apoptosis in human K562 cells assessed as early apoptotic cells at 10 uM by annexin V-FITC/propidium iodide staining-based flow cytometry (reference value: 0.709%)
K562 [22] = assay: Induction of apoptosis in human K562 cells assessed as viable cells at 10 uM by annexin V-FITC/propidium iodide staining-based flow cytometry (reference value: 98.9%); type: functional; conditions: read-out: Activity

SMILES: COc1ccc2nc3ccccc3c(NCc3nc4ccccc4[nH]3)c2c1
- IC50 (HepG2): 8.92 µM
- IC50 (K562 [1]): 4.68 µM
- inhibition [2]: Active

SMILES: COc1ccc2nc3ccccc3c(Nc3nc4ccccc4[nH]3)c2c1
- IC50 (HepG2): 4.53 µM
- IC50 (K562 [1]): 8.63 µM
- inhibition [2]: Active

SMILES: c1ccc2[nH]c(Sc3c4ccccc4nc4ccccc34)nc2c1
- IC50 (HepG2): > 50 µM
- IC50 (K562 [1]): 14 µM
- inhibition [2]: Active

SMILES: c1ccc2[nH]c(Nc3c4ccccc4nc4ccccc34)nc2c1
- IC50 (HepG2): 4.01 µM
- IC50 (K562 [1]): > 50 µM
- inhibition [2]: Active

SMILES: Cc1ccc2c(NCc3nc4ccccc4[nH]3)c3ccccc3nc2c1
- IC50 (HepG2): 32.6 µM
- IC50 (K562 [1]): 25.1 µM
- inhibition [2]: Active

SMILES: Cc1cccc2c(NCc3nc4ccccc4[nH]3)c3ccccc3nc12
- IC50 (HepG2): > 50 µM
- IC50 (K562 [1]): 42.6 µM
- inhibition [2]: Active

SMILES: Cc1ccc2nc3ccccc3c(NCc3nc4ccccc4[nH]3)c2c1
- IC50 (HepG2): 38.8 µM
- IC50 (K562 [1]): 12.3 µM
- inhibition [2]: Active

SMILES: c1ccc2[nH]c(-c3ccc(Nc4c5ccccc5nc5ccccc45)cc3)nc2c1
- IC50 (HepG2): > 50 µM
- IC50 (K562 [1]): 2.82 µM
- inhibition [2]: Active

SMILES: COc1cccc2c(NCc3nc4ccccc4[nH]3)c3ccccc3nc12
- IC50 (HepG2): 28.5 µM
- IC50 (K562 [1]): 7.46 µM
- inhibition [2]: Active

SMILES: c1ccc2[nH]c(CNc3c4ccccc4nc4ccccc34)nc2c1
- IC50 (HepG2): > 50 µM
- IC50 (K562 [1]): 11.2 µM
- inhibition [2]: Active

SMILES: COc1cccc2c(Nc3nc4ccccc4[nH]3)c3ccccc3nc12
- IC50 (HepG2): 6.32 µM
- IC50 (K562 [1]): 7.2 µM
- inhibition [2]: Active

SMILES: COc1ccc2c(NCc3nc4ccccc4[nH]3)c3ccccc3nc2c1
- IC50 (HepG2): 15.4 µM
- IC50 (K562 [1]): 15.2 µM
- inhibition [2]: Active

SMILES: Fc1ccc2c(NCc3nc4ccccc4[nH]3)c3ccccc3nc2c1
- IC50 (HepG2): 10.7 µM
- IC50 (K562 [1]): 28.5 µM
- inhibition [2]: Active

SMILES: CCCCc1ccc2nc3ccccc3c(NCc3nc4ccccc4[nH]3)c2c1
- early apoptotic cells at 2.5 µM (K562 [3]): 14.9%
- Activity (K562 [4]): Active
- IC50 (HeLa): 2.76 µM
- IC50 (HepG2): 8.11 µM
- Activity (K562 [5]): 0.55%
- Activity (Calf thymus DNA [6]): Active
- Activity (K562 [7]): Active
- IC50 (K562 [1]): 2.68 µM
- IC50 (A-375): 3.2 µM
- IC50 (U-251): 2.39 µM
- viability at 2.5 µM (K562 [8]): 83.3%
- late apoptotic or necrotic cells at 2.5 µM (K562 [9]): 1.27%
- IC50 [10]: 2.62 µM
- inhibition [2]: Active
- Activity (K562 [11]): Active
- IC50 [12]: 2.86 µM
- Activity (K562 [13]): Active
- Activity (K562 [14]): Active
- apoptotic cells at 10 µM (K562 [15]): 10.6%
- Activity (K562 [16]): Active
- Kb (Calf thymus DNA [17]): 1.88 ×10⁵ /M
- Activity (K562 [18]): 1.37%
- IC50 [19]: 1.98 µM
- Activity (K562 [20]): Active
- early apoptotic cells at 10 µM (K562 [21]): 57.3%
- viability at 10 µM (K562 [22]): 30.8%

SMILES: CCc1ccc2nc3ccccc3c(NCc3nc4ccccc4[nH]3)c2c1
- IC50 (HepG2): > 50 µM
- IC50 (K562 [1]): 7.52 µM
- inhibition [2]: Active

SMILES: Clc1ccc2nc3ccccc3c(NCc3nc4ccccc4[nH]3)c2c1
- IC50 (HepG2): 40.6 µM
- IC50 (K562 [1]): 11.8 µM
- inhibition [2]: Active

SMILES: Fc1cc2nc3ccccc3c(NCc3nc4ccccc4[nH]3)c2cc1F
- IC50 (HepG2): 25.7 µM
- IC50 (K562 [1]): 17.4 µM
- inhibition [2]: Active
